These results are taken from ChEMBL document CHEMBL1133533 (J Med Chem, 2000).

Broadly, the Ki is a measure of affinity in units of concentration, obtained from inhibition or displacement. As a reminder, the EC50 is the concentration at which the effect is half-maximal. A lower EC50 goes with higher potency in that assay.

The target of test [1] is T1, D(2) dopamine receptor (Homo sapiens, UniProt P14416). Nature of the test: Displacement of [3H]spiperone from human Dopamine receptor D2L expressed in CHO cells. The format is cell-based. (Loss of bound radioactivity is the signal in a displacement assay; it reports binding, not function.)
For test [2], the target named is T2, D(4) dopamine receptor (Homo sapiens, UniProt P21917).
T2 sequence (P21917 whole entry): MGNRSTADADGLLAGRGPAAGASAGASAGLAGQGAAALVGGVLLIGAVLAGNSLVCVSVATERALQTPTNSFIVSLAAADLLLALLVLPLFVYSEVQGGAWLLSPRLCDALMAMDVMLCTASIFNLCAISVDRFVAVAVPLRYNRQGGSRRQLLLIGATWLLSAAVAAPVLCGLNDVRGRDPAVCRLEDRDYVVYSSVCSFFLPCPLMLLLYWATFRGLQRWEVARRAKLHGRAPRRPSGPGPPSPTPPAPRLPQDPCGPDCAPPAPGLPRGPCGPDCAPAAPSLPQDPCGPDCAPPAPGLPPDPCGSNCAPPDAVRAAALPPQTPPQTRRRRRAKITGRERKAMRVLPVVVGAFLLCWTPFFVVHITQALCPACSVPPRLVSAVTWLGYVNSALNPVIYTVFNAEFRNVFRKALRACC
Briefly: Displacement of [3H]spiperone from human Dopamine receptor D4.4 expressed in CHO cells. The format is cell-based. In a few lines: (§1)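 Membranes from CHO cells stably expressing human D2short, D3 or D4.4 receptor, 5-25 µg protein/tube, competing against [3H]spiperone. Eight concentrations in triplicate, 2-4 independent experiments. Sigmoid nonlinear fit gives IC50, converted to Ki by Cheng-Prusoff; reported as mean ± SEM; Hill slopes fit a one-site model.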

The target in test [3] is D(3) dopamine receptor (Homo sapiens, UniProt P35462). Nature of the test: Displacement of [3H]spiperone from human Dopamine receptor D3 expressed in CHO cells. The format is cell-based. In a few lines:
as §1

Test [4] deals with T3, D(1A) dopamine receptor (Bos taurus, UniProt Q95136). Briefly: Displacement of [3H]SCH-23390 from Dopamine receptor D1 of bovine striatal membranes.
Test [5] deals with T1, D(2) dopamine receptor. Briefly: Displacement of [3H]spiperone from human Dopamine receptor D2S expressed in CHO cells. The format is cell-based. In a few lines: as §1
Test [6] has as its target T4, D(4) dopamine receptor (Homo sapiens) (UniProt P21917).
T4 sequence (whole entry): T2 sequence (P21917 whole entry)
Nature of the test: (§2) Effective dose was measured by the stimulation of mitogenesis at dopamine D4.2 receptor. The format is functional. In a few lines:
(§3)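 CHO10001A cells stably expressing human D4.2 receptor, seeded at 10 000 cells/well and grown 75 h in medium with 10% FCS. Cells rinsed with serum-free medium, then given seven concentrations (final 0.001-1000 nM) for 16-18 h. [3H]thymidine 0.25 µCi/well added for 2 h at 37 °C, then filter harvest and counting. Quadruplicates, 6 experiments, normalized mean curve; EC50 from mean curves.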

The target of test [7] is T4, D(4) dopamine receptor (Homo sapiens). Nature of the test: Agonistic effect was measured by the stimulation of mitogenesis at dopamine D4.2 receptor. The format is functional. In outline:
as §3

The target of test [8] is T3, D(1A) dopamine receptor. Nature of the test: Binding affinity against Dopamine receptor D1 from bovine striatal membranes using [3H]SCH-23390 as radioligand. In outline:
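Bovine striatal membranes, 25 µg protein/tube, competing against [3H]SCH 23390 (Kd 0.27-0.32 nM). Eight concentrations in triplicate, 2-4 independent experiments. Sigmoid nonlinear fit gives IC50, converted to Ki by Cheng-Prusoff; reported as mean ± SEM.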

The target of test [9] is T2, D(4) dopamine receptor. Described as §2. The format is functional. In a few lines:
as §3

T1 sequence (P14416 whole entry): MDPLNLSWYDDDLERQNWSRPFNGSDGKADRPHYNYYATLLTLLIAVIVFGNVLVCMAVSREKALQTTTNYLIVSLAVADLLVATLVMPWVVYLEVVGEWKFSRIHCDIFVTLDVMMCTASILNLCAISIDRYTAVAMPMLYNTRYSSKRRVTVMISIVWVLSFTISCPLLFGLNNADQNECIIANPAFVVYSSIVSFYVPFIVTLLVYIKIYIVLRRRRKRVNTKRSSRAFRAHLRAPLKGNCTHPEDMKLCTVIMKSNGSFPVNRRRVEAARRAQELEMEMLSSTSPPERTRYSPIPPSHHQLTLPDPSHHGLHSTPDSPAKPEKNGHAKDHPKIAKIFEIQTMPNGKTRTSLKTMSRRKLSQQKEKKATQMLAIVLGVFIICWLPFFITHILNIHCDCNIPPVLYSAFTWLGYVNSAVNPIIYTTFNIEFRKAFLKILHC
D(3) dopamine receptor, sequence (P35462 whole entry): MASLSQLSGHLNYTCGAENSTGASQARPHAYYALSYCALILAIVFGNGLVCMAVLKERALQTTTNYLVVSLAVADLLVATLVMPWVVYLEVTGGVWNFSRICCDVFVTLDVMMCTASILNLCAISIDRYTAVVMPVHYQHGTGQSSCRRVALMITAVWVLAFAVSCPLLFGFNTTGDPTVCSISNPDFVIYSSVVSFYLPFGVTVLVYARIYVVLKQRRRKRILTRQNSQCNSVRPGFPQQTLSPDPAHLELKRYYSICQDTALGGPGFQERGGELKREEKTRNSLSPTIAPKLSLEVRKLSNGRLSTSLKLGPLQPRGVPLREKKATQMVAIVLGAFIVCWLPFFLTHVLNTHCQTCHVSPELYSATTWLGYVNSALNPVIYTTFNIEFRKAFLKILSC
T3 sequence (Q95136 whole entry): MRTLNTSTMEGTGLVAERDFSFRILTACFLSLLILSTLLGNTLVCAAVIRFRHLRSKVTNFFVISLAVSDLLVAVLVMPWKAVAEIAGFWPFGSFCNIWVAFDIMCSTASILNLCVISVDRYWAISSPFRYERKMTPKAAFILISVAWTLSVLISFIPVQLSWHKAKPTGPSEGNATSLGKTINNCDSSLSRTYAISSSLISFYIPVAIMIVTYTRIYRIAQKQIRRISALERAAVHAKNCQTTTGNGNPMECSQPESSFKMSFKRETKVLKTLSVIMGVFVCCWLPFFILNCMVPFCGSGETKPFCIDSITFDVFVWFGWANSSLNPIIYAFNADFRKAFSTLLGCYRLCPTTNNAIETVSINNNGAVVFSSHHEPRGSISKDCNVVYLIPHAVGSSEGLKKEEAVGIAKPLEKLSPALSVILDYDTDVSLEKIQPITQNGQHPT

As to `N#Cc1ccc2[nH]cc(CN3CCN(c4ccc(Cl)c(Cl)c4)CC3)c2c1`, the inhibitory constant (Ki) came to 0.79 µM in test [1]; 0.022 µM in [2]; 0.87 µM in [3]; 0.45 µM in test [4]; 0.48 µM in test [5].

Consider `N#Cc1ccc2[nH]c(CN3CCN(c4ccccc4)CC3)cc2c1`, for which the Ki in [1] was 3.1 µM; in test [2], 0.00052 µM; in test [3] it was 1.7 µM; in test [4], 13 µM; in test [5], 0.29 µM. Besides, the ED50 in test [6] is 0.0015 µM. Also, the Effect in test [7] stood at 35%.

Turning to `N#Cc1ccc2[nH]c(CN3CCN(c4ccccc4Cl)CC3)cc2c1`, the inhibition constant (Ki) was 2.3 µM in test [1]; 0.0014 µM in test [2]; 1.7 µM in [3]; 7.5 µM in test [4]; 0.95 µM in [5].

As for `N#Cc1ccc2[nH]c(CN3CCN(c4ccc(F)cc4)CC3)cc2c1`, the Ki in test [1] amounted to 28 µM; in test [2] it was 0.001 µM; in test [8] it was 8.6 µM; in [3] it was 15 µM; in test [5] it was 19 µM. In test [9], this compound registered a concentration giving a half-maximal response (EC50) of 0.0094 µM. The compound further came in with an Effect in [7] of 30%.

On to `N#Cc1ccc2cc(CN3CCN(c4ccccc4)CC3)[nH]c2c1`, for which the inhibitory constant (Ki) was 5.6 µM in test [1]; 0.0036 µM in test [2]; 5.3 µM in [8]; 3.1 µM in [3]; 2.5 µM in test [5].

As to `N#Cc1ccc2cc(CN3CCN(c4ccc(Cl)c(Cl)c4)CC3)[nH]c2c1`, the Ki in [1] came out at 2 µM; in test [2], 0.009 µM; in test [8], 0.88 µM; in [3] it was 33 µM; in [5] it was 1.4 µM.

Regarding `N#Cc1ccc2cc(CN3CCN(c4ccccc4Cl)CC3)[nH]c2c1`, the inhibition constant (Ki) in test [2] amounted to 0.0034 µM; in test [8], 1.9 µM; in [3], 0.92 µM.

With `N#Cc1ccc2[nH]cc(CN3CCN(c4ccccc4)CC3)c2c1`, the Ki in [1] is 34 µM; in [2], 0.05 µM; in test [3] it was 4.4 µM; in test [4], 3 µM; in test [5] it was 3.5 µM.

As for `N#Cc1ccc2[nH]cc(CN3CCN(c4ccc(Cl)cc4)CC3)c2c1`, the Ki turned out to be 4.3 µM in test [1]; 0.029 µM in test [2]; 6.4 µM in test [3]; 0.55 µM in test [4]; 2.6 µM in test [5].

Regarding `N#Cc1ccc2[nH]cc(CN3CCN(c4ccccc4Cl)CC3)c2c1`, the Ki in test [1] amounted to 1.4 µM; in test [2] it was 0.017 µM; in test [3], 0.55 µM; in test [4], 0.51 µM; in [5], 0.54 µM.

Consider `N#Cc1ccc2[nH]cc(CN3CCN(c4ccc(F)cc4)CC3)c2c1`, for which the Ki came to 2.4 µM in test [1]; 0.11 µM in test [2]; 5.2 µM in [3]; 0.49 µM in test [4]; 1.8 µM in test [5].

For the compound `N#Cc1ccc2[nH]c(CN3CCN(c4ccc(Cl)c(Cl)c4)CC3)cc2c1`, the Ki is 43 µM in test [1]; 0.0075 µM in [2]; 11 µM in test [8]; 20 µM in test [3]; 36 µM in [5].

Take `N#Cc1ccc2[nH]c(CN3CCN(c4ccc(Cl)cc4)CC3)cc2c1`: the inhibition constant Ki in test [1] amounted to 7.9 µM; in test [2] it was 0.0021 µM; in test [8], 5.3 µM; in test [3] it was 13 µM; in test [5], 7.6 µM.
